The values that follow come from ChEMBL document CHEMBL4834426, “Antimalarial Benzimidazole Derivatives Incorporating Phenolic Mannich Base Side Chains Inhibit Microtubule and Hemozoin Formation: Structure-Activity Relationship and In Vivo Oral Efficacy Studies” (J Med Chem, 2021).

The structures appear in SMILES notation. Active and inactive are the calls of the source.

Data set [1] is described as follows: Metabolic stability in mouse liver microsomes assessed as compound remaining at 1 uM incubated for 30 mins by LC-MS/MS analysis. Format: ADME, Microsome. The settings on record: read-out: Stabilty. Put shortly:
(§1)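 Single-point design: 1 μM compound with 0.4 mg/mL liver microsomes in 0.1 M phosphate buffer pH 7.4 for 30 min. Quenched with ice-cold acetonitrile containing carbamazepine internal standard, centrifuged, analyzed by LC−MS/MS. Percent remaining from internal-standard-corrected peak areas at 30 min versus 0 min. Propranolol, midazolam and MMV390048 as controls.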

Data set [2] can be described thus: Half life in Balb/c mouse at 3 mg/kg, iv measured up to 24 hrs by LC-MS/MS analysis. It is filed as ADME, organism-based. The settings on record: in vivo. The procedure, abridged:
(§2)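 Intravenous dosing in male Balb/c mice, fed ad libitum. Tail-vein blood sampled into heparinized tubes at 0.17, 0.5, 1, 3, 5, 7, 9 and 24 h, frozen at −80 °C. Blood extracted by acetonitrile protein precipitation with internal standard; LC−MS/MS quantitation, LOQ 2 ng/mL. Noncompartmental analysis based on curve stripping.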

Data set [3] in a line: AUC (0 to t) in Balb/c mouse at 3 mg/kg, iv measured up to 24 hrs by LC-MS/MS analysis. It is filed as ADME, organism-based. Also on record: dose 3 mg/kg, time <=24. The following applies: in vivo. Put shortly:
as §2

Data set [4] can be described thus: Oral bioavailability in Balb/c mouse at 10 mg/kg measured up to 24 hrs by LC-MS/MS analysis. Format: ADME, organism-based. The settings on record: in vivo. Put shortly: (§3)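 Male Balb/c mice, not fasted, food and water ad libitum; single oral dose. Tail-vein blood into heparinized tubes at 0.5, 1, 3, 5, 7, 9 and 24 h, stored at −80 °C. Whole blood protein-precipitated with acetonitrile containing internal standard, analyzed by LC−MS/MS (LOQ 2 ng/mL). Parameters by noncompartmental analysis with curve stripping. Mean of three mice per point.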

Data set [5] is described as follows: Half life in Balb/c mouse at 10 mg/kg, po measured up to 24 hrs by LC-MS/MS analysis. The settings on record: in vivo. It is filed as ADME, organism-based. The procedure, abridged: as §3
Data set [6] is described as follows: Clearance in Balb/c mouse at 3 mg/kg, iv measured up to 24 hrs by LC-MS/MS analysis. Format: ADME, organism-based. The following applies: in vivo. The procedure, abridged:
as §2

Data set [7] concerns CHO. The experiment in a line: Cytotoxicity against CHO cells assessed as inhibition of cell viability by MTT assay. The settings on record: Cricetulus griseus. Format: cell-based.
Data set [8] in a line: Volume of distribution in Balb/c mouse at 3 mg/kg, iv measured up to 24 hrs by LC-MS/MS analysis. Format: ADME, organism-based. The following applies: in vivo. The procedure, abridged:
as §2

Data set [9] has as its system Plasmodium falciparum. Put plainly: Antimalarial activity against asexual blood stage multi drug-resistant Plasmodium falciparum K1 infected in erythrocytes assessed as reduction in parasitemia incubated up to 72 hrs by [3H]hypoxanthine incorporation assay. Format: functional, organism-based. The procedure, abridged: (§4)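 [³H]-Hypoxanthine incorporation assay (modified) on asexual blood-stage P. falciparum in vitro. IC₅₀ values are means of ≥2 independent experiments.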

Data set [10] has as its system Plasmodium falciparum. The experiment in a line: Antiplasmodial activity against […] Plasmodium falciparum NF54 late gametocytes transfected with GFP-Luc […] incubated for 48 hrs by microscopy based luciferase reporter gene assay relative to control. It is filed as functional, organism-based. The settings on record: NF54, 48 h. Put shortly: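 Transgenic NF54-Pfs16-GFP-Luc gametocytes, read by luciferase reporter. Early assays were set up on day 5 (50% stage II/50% stage III) and late assays on day 10 (40% stage IV/60% stage V). Luciferin was added to lysates at room temperature and bioluminescence read. Methylene blue (5 μM) was the reference. Single-point screens at 1 and 5 μM used n=1 in technical triplicate. IC₅₀ came from a normalized nonlinear fit, n≥3 in triplicate.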
(In general: In a reporter assay the amount or activity of a reporter protein is the signal.)

Data set [11] can be described thus: AUC (0 to t) in Balb/c mouse at 10 mg/kg, po measured up to 24 hrs by LC-MS/MS analysis. Format: ADME, organism-based. The arrangement: dose 10 mg/kg, time <=24. The settings on record: in vivo. The procedure, abridged: as §3
The subject of data set [12] is Plasmodium falciparum. Put plainly: Antiplasmodial activity against […] Plasmodium falciparum NF54 late gametocytes transfected with GFP-Luc […] at 1 uM incubated for 48 hrs by microscopy based luciferase reporter gene assay relative to control. Format: functional. Put shortly:
(§5)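 NF54-Pfs16-GFP-Luc gametocytes, assays set up day 5 (early, stage II/III) or day 10 (late, stage IV/V). Culture at 2−3% gametocytemia, 1.5% hematocrit, 48 h drug exposure at 37 °C under 90% N₂/5% O₂/5% CO₂. Lysates mixed with luciferin; bioluminescence read with 10 s integration. Dual-point: one biological repeat in technical triplicate. Methylene blue (5 μM) reference.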

In data set [13] the test system is Plasmodium falciparum NF54. The experiment in a line: Inhibition of tubulin polymerization in […] Plasmodium falciparum NF54 early gametocytes at 2400 nM incubated for 24 hrs by tubulin tracker Oregon Green staining method. Put shortly: (§6)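 Treatment at 600 nM for asexual parasites (~1% parasitemia, 5% hematocrit, sorbitol-synchronized rings) or 2400 nM for early gametocytes (~2% gametocytemia, 2% hematocrit, 20% I/60% II/20% III). 24 h at 37 °C, 90% N₂/5% CO₂/5% O₂, DMSO <0.1%. Stained with 250 nM Tubulin Tracker Oregon Green 488 for 30 min and Hoechst (100 nM) for 10 min. PBS-washed, imaged live by confocal microscopy. Colchicine (20 μM) positive control.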

Data set [14] is described as follows: Kinetic solubility of the compound in pH 6.5 incubated for 24 hrs by HPLC-DAD analysis. The settings on record: buffer, read-out: Kinetic_solubility. Format: physicochemical. The procedure, abridged: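 Miniaturized shake-flask method. 10 mM DMSO stock dried down, phosphate buffer pH 6.5 added, shaken 24 h at 25 °C. Centrifuged 3500g for 15 min; supernatant analyzed by HPLC-DAD against 10−220 μM DMSO calibration curve. Reserpine, hydrocortisone and MMV390048 as controls.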

The test system of data set [15] is Plasmodium falciparum. Put plainly: Antiplasmodial activity against […] Plasmodium falciparum NF54 early gametocytes transfected with GFP-Luc […] at 1 uM incubated for 48 hrs by microscopy based luciferase reporter gene assay relative to control. It is filed as functional. The procedure, abridged: as §5

Data set [16] relates to Plasmodium falciparum NF54. Put plainly: Inhibition of tubulin polymerization in asexual stage (I) Plasmodium falciparum NF54 early gametocytes at 2400 nM incubated for 24 hrs by tubulin tracker Oregon Green staining method. The procedure, abridged: as §6
Data set [17] deals with Hemozoin. The experiment in a line: Inhibition of Beta-hematin in early ring stage Plasmodium falciparum parasitized red blood cells assessed as hemozoin formation formation after 32 hrs by Giemsa staining based haemocytometric counting method.
A short description of data set [18]: Tmax in Balb/c mouse at 10 mg/kg, po measured up to 24 hrs by LC-MS/MS analysis. It is filed as ADME, organism-based. The following applies: in vivo. Put shortly:
as §3

Data set [19] is described as follows: Selectivity index, ratio of IC50 for Cytotoxicity against CHO cells assessed as inhibition of cell viability by MTT assay to IC50 for antimalarial activity against asexual blood stage Plasmodium falciparum NF54 assessed as reduction in parasitemia incubated up to 72 hrs by [3H]hypoxanthine incorporation assay. Format: toxicity, cell-based. The following applies: hamster, read-out: Selectivity Index. The procedure, abridged: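 Selectivity index is IC₅₀(CHO)/IC₅₀(NF54). […] IC₅₀ came from nonlinear dose-response fitting. Parasite IC₅₀ came from the [³H]-hypoxanthine assay.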

Data set [20] has as its system Plasmodium falciparum. The experiment in a line: Antimalarial activity against asexual blood stage drug-sensitive Plasmodium falciparum NF54 infected in erythrocytes assessed as reduction in parasitemia incubated up to 72 hrs by [3H]hypoxanthine incorporation assay. It is filed as functional, organism-based. Put shortly: as §4
A short description of data set [21]: Cmax in Balb/c mouse at 10 mg/kg, po measured up to 24 hrs by LC-MS/MS analysis. It is filed as ADME, organism-based. The arrangement: route oral, dose 10 mg/kg, time <=24. The settings on record: in vivo. The procedure, abridged:
as §3

Data set [22] is described as follows: Metabolic stability in human liver microsomes assessed as compound remaining at 1 uM incubated for 30 mins by LC-MS/MS analysis. Format: ADME, Microsome. The following applies: read-out: Stabilty. The procedure, abridged:
as §1
In general terms: Liver microsomes are vesicles of endoplasmic reticulum, rich in cytochrome P450 enzymes.

Regarding `CCNCc1cc(Cl)cc(Nc2nc3cc(F)c(F)cc3n2Cc2ccc(C(F)(F)F)cc2)c1O`, the remaining at 0.5 h, 1 µM in data set [1] was 86%; in data set [22], more than 99%. The half-life – broadly, the time needed for the level to fall by half in the phase considered – in data set [2] was 6.3 h; in data set [5], 8.3 h. Besides, the AUCt in [3] stood at 443 µmol·min/L; in data set [11], 321 µmol·min/L. For the same compound, the bioavailability (in general, the share of a dose that reaches the circulation, judged against a reference dose that is usually intravenous) in data set [4] turned out to be 24%. Besides, the clearance (usually the rate of elimination divided by the concentration) in data set [6] was determined as 12.6 mL/min/kg. Moreover, the IC50 (usually the concentration needed to halve the response being measured) in [7] is more than 50000 nM; in [9], 80 nM; in data set [10], more than 5000 nM; in data set [20], 190 nM. Besides, in [8], the Vd (as a rule, the apparent volume that relates the amount in the body to the concentration in plasma or blood) turned out to be 6.9 L/kg. Moreover, the inhibition – broadly, the drop in the measured response relative to a control, in per cent – at 1 µM was found to be 0% in data set [12] and 62% in [15]. Besides, the inhibition result in [13] was “Active”. The solubility kinetic at 24 h in data set [14] was less than 5 µM. Also, the inhibition entry in data set [16] is “inactive”. Also, the result in data set [17] was inactive. Also, the Tmax (usually the time at which the peak concentration occurs) in [18] was 2.8 h. Besides, the selectivity ratio at 72 h in data set [19] was more than 263. The Cmax (commonly the peak of the concentration-time curve) in data set [21] stood at 400 nM.
